In the library only some 9.8% were active in any assay of this set; here they are far more common.
Rad51 HR inh: human RAD51 strand exchange inhibitors, primary screen, biochemical, fluorescence; DNA repair protein RAD51 homolog 1 (Homo sapiens), Q06609; hRad51 DNA strand exchange, fluorescence dequenching; inhibition, % at 10 µM; 200,000 compounds, 0.085% hits;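 active = inhibition above 40% at the single screening dose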;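 also: 0% = DMSO control wells and 100% = blanks with heterologous ssDNA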
Target sequence (Q06609 whole entry, looked up): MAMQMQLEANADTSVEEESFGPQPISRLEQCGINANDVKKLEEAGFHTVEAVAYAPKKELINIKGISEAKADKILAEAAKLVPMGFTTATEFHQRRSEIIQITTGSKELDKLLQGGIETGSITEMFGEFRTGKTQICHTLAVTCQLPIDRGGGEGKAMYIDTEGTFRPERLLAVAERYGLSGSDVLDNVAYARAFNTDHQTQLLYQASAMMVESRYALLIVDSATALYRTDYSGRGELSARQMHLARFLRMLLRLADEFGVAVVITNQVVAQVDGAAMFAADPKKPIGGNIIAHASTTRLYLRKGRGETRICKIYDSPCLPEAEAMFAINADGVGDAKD
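Test system: preformed human Rad51 ssDNA filaments. Compound dosing: single dose, 10 µM final compound. Incubation: filaments 15 min 37 °C, then compound 30 min. Technique: FRET fluorescence dequenching, excitation 485 nm, emission 520 nm. Read-out basis: percent inhibition from fluorescence, normalised to plate control and blank means. Benchmarks: plate controls and plate blanks.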
Calpain2 inh: inhibitors of pig calpain II, primary screen, biochemical, fluorogenic peptide substrate, 1536-well | purified calpain II, 30 min | inhibition, % at 16 µM | 220,000 compounds, 0.37% hits;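 active = inhibition above about 50%, limit read from the data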
WT yeast gro inh: growth inhibition of WT strain, primary screen, mitochondrial fusion inhibitor project, WT and mutant strains, chemical genetic. mitochondrial fusion phenotypic screen. inhibition, % at 10 µM. 190,000 compounds, 2.1% hits. AID 1362, 2008; in the data active = inhibition above about 58%; tested in S. cerevisiae
PMI activator: activators of human PMI, primary screen, biochemical, fluorescence intensity, near-Km mannose 6-phosphate | Mannose-6-phosphate isomerase (Homo sapiens), P34949 | purified human PMI, coupled resazurin fluorescence, 20 min; active compounds read high; 1 = vehicle control, 0 substrate-free wells | activation factor at 20 µM | 190,000 compounds, 0.005% hits | AID 1214, 2008;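 active = activation factor of 2 or more at 20 µM, relative to plate controls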
PMI act satM6P: human PMI activators, high substrate, primary screen, biochemical, fluorescence intensity, near-saturating mannose 6-phosphate | activation factor at 20 µM | coupled PMI enzyme assay, resazurin fluorescence, 20 min; active compounds read high; 1 = untreated enzyme, 0 = substrate-free blank | 190,000 compounds, 0.34% hits | Mannose-6-phosphate isomerase (Homo sapiens), P34949;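 active = activation factor of 2 or more at 20 µM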
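Test system – human PMI in coupled enzyme assay · Timing – 20 min incubation at room temperature · Detection – Diaphorase-driven resazurin-to-resorufin fluorescence, excitation 544, emission 590 nm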
L major viab: Leishmania major promastigote growth inhibition, primary screen. Leishmania major promastigotes, resazurin fluorescence viability. inhibition, % at 10 µM. 200,000 compounds, 9% hits; in the data active = inhibition above about 50%;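 also: promastigotes grown with compound for 44 hours at 28 °C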
* = called active by the depositor; i = inactive; nt = no result given; ! = not active in a repeat.

SMILES	Rad51 HR inh	Calpain2 inh	WT yeast gro inh	PMI activator	PMI act satM6P	L major viab
CCNC(=S)Nc1cc(OC)c(NC(=O)c2ccco2)cc1OC	nt	22	3	1	0.7	-3
CCc1ccc(CNc2ccc(O)cc2)cc1	6	-28	10	0.7	0.9	98*
COc1ccc(NC(=O)COC(=O)/C=C/c2cnc3ccccc3n2)cc1	7	-31	-7	0.9	1	0
CC(=O)CSc1ccc(-c2nc3cc(C)c(C)cc3[nH]2)cn1	-9	-132	-5	nt	nt	80*
Nc1ccc(C23CC4CC(CC(CO)(C4)C2)C3)cc1	-2	-39	-25	0.8	0.8	-4
CCC(C)n1c(=O)c(C(=O)Nc2ccccc2S(N)(=O)=O)c(O)c2ccccc21 (stereo not drawn)	5	-259	65*	1.1	1.2	-8
COCCNC(=O)CN(C(=O)Cn1nnc2ccccc21)c1cc(C)cc(C)c1	10	-27	-9	1	1.1	-6
O=C(OCC(O)CN1CCCCC1)C12CC3CC(CC(C3)C1)C2 (stereo not drawn)	6	27	1	0.9	0.9	91*
COc1ccc(C)cc1S(=O)(=O)N(CC(=O)Nc1cccc([N+](=O)[O-])c1)c1cc(C)cc(C)c1	-2	24	-1	0.9	1	-7
CC(C)=CCc1c(O)ccc(C(=O)Cc2ccccc2)c1O	0	33	81*	0.8	0.9	13
O=C(C1CC1)N1CCc2cc(Br)cc(S(=O)(=O)N3CCCCCC3)c21	-3	15	46	0.8	0.8	10
COc1cc(/C=N/NC(N)=O)ccc1OC(=O)c1cccs1	-164	15	-4	1.1	1.1	-5
CCOC(=O)C1CCN(Cc2ccc(F)c(Br)c2)CC1	1	-1	3	1.1	1.1	77*
Cc1sc(NC(=O)c2ccco2)c(C(c2cccnc2)N2CCC(C)CC2)c1C (stereo not drawn)	-1	-38	-14	0.9	0.9	91*
O=C(COC(=O)CNC(=O)c1ccc(-c2ccccc2)cc1)NCc1ccco1	-18	-85	2	1	0.9	-7
c1ccc(-c2ccc(C(c3ccccc3)n3ccnc3)cc2)cc1 (stereo not drawn)	0	53*	73*!	1	1.1	98*
CC(C)COc1ccc(-c2cc(C(=O)NN)[nH]n2)cc1	9	7	-17	1	0.9	3
Cc1ccc(-n2c(C)cc(C(=O)COc3cccnc3[N+](=O)[O-])c2C)cc1	nt	29	14	0.6	0.5	-2
COc1ccc(CCNC(=O)COc2ccc(S(=O)(=O)NC3CCCCC3)cc2Cl)cc1	-2	32	-17	0.9	0.9	75*
Nc1nonc1-c1noc(CCCCCN2C(=O)c3ccccc3C2=O)n1	-9	51*	15	0.8	0.9	0
Cc1cccc2c1[nH]c1nc(N/N=C\c3ccco3)nnc12	nt	-78	0	1	1.1	61*
Cc1cccc(NC(=S)N2CCCCC2c2cccnc2)c1C (stereo not drawn)	9	-16	nt	nt	nt	nt
CC(C)CN1CCN(C2CCN(C(C)C)CC2)C(CCO)C1 (stereo not drawn)	-8	20	4	1	1	-1
CCN(CC)S(=O)(=O)c1ccc(N2CCCC2)c(NS(=O)(=O)c2ccc(F)cc2)c1	9	22	0	0.9	0.8	60*
COc1ccc(CN2CCN(Cc3csc(C(C)=O)c3)CC2CCO)c(C)c1C (stereo not drawn)	9	-28	6	1	1	86*
SMILES	Rad51 HR inh	Calpain2 inh	WT yeast gro inh	PMI activator	PMI act satM6P	L major viab
CCCCCCCn1c(=N)n(CC(=O)c2ccco2)c2ccccc21	1	-12	29	0.9	1	100*
CCCC[C@@H]1C[C@H]1[C@@H](NC(=O)c1ccco1)c1ccc(Cl)cc1	-17	13	73*	0.9	0.9	1
Nc1ncnc2c1nc(SCCO)n2Cc1ccccc1	-4	-18	2	1.2	1.1	1
CCCCn1c(/C=N/Nc2nc3ccccc3[nH]2)nc2ccccc21	-1	1	28	0.9	1	100*
O=C(c1ccc(Cl)cc1)N1CCC(O)(CSc2ccc(Cl)cc2Cl)CC1	nt	11	71*	0.9	0.9	5
NNC(=O)[C@H]1C[C@@H]1c1ccccc1	nt	17	3	1	1	-5
COc1ccc(N2CCN(C(CNS(=O)(=O)c3cccs3)c3cccnc3)CC2)cc1 (stereo not drawn)	2	1	-19	0.9	1	98*
NCCCNc1ccc([N+](=O)[O-])cc1C(F)(F)F	8	-7	-2	1	1	-3
Cc1cc(NC(=O)CCSc2ccccc2)no1	-12	-4	-10	1	1	0
CCOC(=O)c1c(NS(=O)(=O)c2ccc(Br)cc2)sc2c1CCC2	-6	-78	65*	nt	nt	-5
O=C1C2C3C=CC(C3)C2C(=O)N1c1ccc(Cc2ccncc2)cc1 (stereo not drawn)	0	13	-20	1	1	-1
COCCN(C(=S)Nc1ccccc1C)C(C)c1cccnc1 (stereo not drawn)	-11	-14	-17	1	1	12
Cc1cccc(NC(=O)CSc2nnc(NC(=O)c3ccco3)s2)c1	17	-41	-21	1.1	1.1	-9
COc1ccc(C2CC(c3ccc4ccccc4c3)=NN2C(=O)CNC2CCCCC2)cc1 (stereo not drawn)	-33	44	38	1	1	100*
CC(C)Cn1c(O)c(/C=C2\C=NN=C2c2ccccc2)sc1=S	-3	2	63*	0.9	0.9	13
Nc1[nH][nH]c(=O)c1N=Nc1cccc(Cl)c1	2	-13	-8	1	1	-9
COc1ccccc1C(=O)NC(=Nc1nc2ccccc2o1)NC(=O)c1ccccc1OC	-8	-53	33	1	1.1	100*
O=C(CCn1nc(-c2ccccc2)c2ccccc2c1=O)NN1CCOCC1	29	1	-2	1	1	-2
CC(C)OC(=O)C(=O)NNc1ccccc1	nt	17	72*	0.9	1	42
COc1ccc(Cl)cc1N(CC(=O)N/N=C/c1ccc(OC(C)C)cc1)S(=O)(=O)c1ccc(C)c([N+](=O)[O-])c1	-4	-23	-19	0.8	1	98*

High-throughput results deposited in PubChem by several laboratories.
